Assay results: ChEMBL document CHEMBL4028906, “Allosteric Inhibitors of SHP2 with Therapeutic Potential for Cancer Treatment” (J Med Chem, 2017)
Active and inactive are the calls of the source. The calls are words filed in the database; no cut-off is given here.

Tests used:
Ramos = assay: Antiproliferative activity against human Ramos cells at 3 to 6 uM after 2 days by CellTiter-Glo assay; assay type: functional, cell-based
How it was run: (§1)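 3000 cells/well in 96-well plates, grown overnight, then inhibitor at indicated concentrations for 2 days (48 h). Viability by CellTiter-Glo; mean±s.d., n=3.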

MOLT-4 = assay: Antiproliferative activity against human MOLT4 cells at 3 to 6 uM after 2 days by CellTiter-Glo assay; assay type: functional, cell-based; how it was run: as §1
BT-474 = assay: Antiproliferative activity against human BT474 cells at 3 to 6 uM after 2 days by CellTiter-Glo assay; assay type: functional, cell-based; how it was run: as §1
[1] = target: Dual specificity protein phosphatase 3 (Homo sapiens, UniProt P51452); assay: Inhibition of VHR (unknown origin) expressed in Escherichia coli BL21(DE3) using DIFMUP as substrate preincubated for 20 mins followed by substrate addition measured after 20 mins by phosphatase assay
How it was run: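 Phosphatases purified from E. coli and run as for SHP2 E76A: 20 min room-temperature preincubation with compound in 0.1 M sodium acetate pH 5.0, then DIFMUP at each enzyme's Km, 20 min, fluorescence 358/455 nm. Eight 3-fold dilutions in duplicate; IC50 from at least three independent experiments.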

Dual specificity protein phosphatase 3, sequence (P51452 whole entry): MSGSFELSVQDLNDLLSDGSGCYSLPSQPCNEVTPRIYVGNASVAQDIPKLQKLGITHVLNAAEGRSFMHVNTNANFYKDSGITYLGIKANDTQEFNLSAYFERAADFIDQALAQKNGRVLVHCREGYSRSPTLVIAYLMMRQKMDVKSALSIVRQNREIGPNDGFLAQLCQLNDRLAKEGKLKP

Q: For `CC1(N)CCN(c2nc(-c3ccc4cc(Br)ccc4c3)cs2)CC1`, which Activity (Ramos) is on record?
A: The Activity was “Active”.

Q: What about the Activity (MOLT-4) of the same compound?
A: The Activity was “Active”.

Q: And the Activity (BT-474)?
A: The Activity was “Active”.

Q: What about the IC50 [1] of the same compound?
A: The IC50 was over 100 µM.
